Assay results from ChEMBL document CHEMBL3286372, “Design, synthesis and structure-activity relationship of novel semi-synthetic flavonoids as antiproliferative agents” (2014).

Columns and labels:
[1] = Growth inhibition of human OVCAR4 cells after 48 hrs by coulter counting analysis; assay type: functional; conditions: OVCAR-4, 48 h
Procedure, shortened: (§1)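 Five-dose NCI-60 follow-up, 0.01–100 µM, made from DMSO stock in buffered saline (final DMSO <1%), in duplicate wells. Cells in RPMI 1640 with 10% FBS at 6×10^4 cells/ml, 37 °C, 5% CO2, 48 h. Cells diluted tenfold in saline, Coulter-counted and corrected for dilution. GI50, TGI and LC50 taken from log concentration–percent growth curves.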

[2] = Growth inhibition of human OVCAR5 cells after 48 hrs by coulter counting analysis; assay type: functional; conditions: OVCAR-5, 48 h; procedure, shortened: as §1
[3] = Growth inhibition of human NCI-ADR-RES cells after 48 hrs by coulter counting analysis; assay type: functional; procedure, shortened: as §1
SK-OV-3 = experiment: Growth inhibition of human SKOV3 cells after 48 hrs by coulter counting analysis; assay type: functional; conditions: SK-OV-3, 48 h; procedure, shortened: as §1
A498 = experiment: Growth inhibition of human A498 cells after 48 hrs by coulter counting analysis; assay type: functional; conditions: A498, 48 h
Procedure, shortened: (§2)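 NCI five-dose screen at 0.01-100 µM, diluted from DMSO stocks in buffered saline (final DMSO <1%). Cells at 6×10^4 cells/ml in RPMI 1640 with 10% FBS, in duplicate wells, at 37 °C under 5% CO2 for 48 h. Cells diluted tenfold in saline and Coulter-counted. GI50, TGI and LC50 taken from log concentration-growth inhibition curves.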

ACHN = experiment: Growth inhibition of human ACHN cells after 48 hrs by coulter counting analysis; assay type: functional; procedure, shortened: as §2
CAKI-1 = experiment: Growth inhibition of human CAKI-1 cells after 48 hrs by coulter counting analysis; assay type: functional; conditions: CAKI-1, 48 h; procedure, shortened: as §2
[4] = Growth inhibition of human RXF393 cells after 48 hrs by coulter counting analysis; assay type: functional; conditions: RXF 393, 48 h; procedure, shortened: as §1
SN12C = experiment: Growth inhibition of human SN12C cells after 48 hrs by coulter counting analysis; assay type: functional; procedure, shortened: as §1
TK-10 = experiment: Growth inhibition of human TK10 cells after 48 hrs by coulter counting analysis; assay type: functional; conditions: TK-10, 48 h
Procedure, shortened: (§3)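 NCI five-dose screen, 0.01-100 µM, from DMSO stocks diluted in buffer saline (final DMSO <1%). Cells grown in RPMI 1640 + 10% FBS, seeded at 6×10^4 cells/ml, in duplicate wells. Exposure 48 h at 37 °C, 5% CO2. Cells diluted 10-fold in saline and counted by Coulter counter. GI50 derived from log concentration–percent growth inhibition curves. Controls carried matching PBS/saline/DMSO.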

[5] = Growth inhibition of human UO31 cells after 48 hrs by coulter counting analysis; assay type: functional; conditions: UO-31, 48 h; procedure, shortened: as §3
DU-145 = experiment: Growth inhibition of human DU145 cells after 48 hrs by coulter counting analysis; assay type: functional; conditions: DU-145, 48 h; procedure, shortened: as §2
MCF7 = experiment: Growth inhibition of human MCF7 cells after 48 hrs by coulter counting analysis; assay type: functional; conditions: MCF7, 48 h; procedure, shortened: as §2
MDA-MB-231 = experiment: Growth inhibition of human MDA-MB-231 cells after 48 hrs by coulter counting analysis; assay type: functional; conditions: MDA-MB-231, 48 h; procedure, shortened: as §2
T47D = experiment: Growth inhibition of human T47D cells after 48 hrs by coulter counting analysis; assay type: functional; procedure, shortened: as §1
[6] = target: Cyclin-dependent kinase 4/cyclin D1 (Homo sapiens) (UniProt P11802+P24385); experiment: Inhibition of CDK4/Cyclin D1 (unknown origin) at 20 uM after 30 mins by scintillation counting analysis relative to control; assay type: protein-complex assay
Procedure, shortened: (§4)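 Recombinant kinases, cloned, expressed and purified in-house. Radiometric ³³P-ATP assay with kinase at ~10-50 nM final and 1-5 µg peptide or protein substrate. Compound at 20 µM final, in duplicate. Reaction started by adding ATP, run 30 min at ambient temperature, then spotted on P81 phosphocellulose. Plates washed in 1% phosphoric acid and counted by scintillation. No-substrate blank subtracted. Result is mean % activity change versus DMSO control.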

[7] = target: Glycogen synthase kinase-3 beta (Homo sapiens) (UniProt P49841); experiment: Inhibition of GSK-3beta (unknown origin) at 20 uM after 30 mins by scintillation counting analysis relative to control; procedure, shortened: as §4
Chain of Glycogen synthase kinase-3 beta (Homo sapiens) (P49841 whole entry, looked up): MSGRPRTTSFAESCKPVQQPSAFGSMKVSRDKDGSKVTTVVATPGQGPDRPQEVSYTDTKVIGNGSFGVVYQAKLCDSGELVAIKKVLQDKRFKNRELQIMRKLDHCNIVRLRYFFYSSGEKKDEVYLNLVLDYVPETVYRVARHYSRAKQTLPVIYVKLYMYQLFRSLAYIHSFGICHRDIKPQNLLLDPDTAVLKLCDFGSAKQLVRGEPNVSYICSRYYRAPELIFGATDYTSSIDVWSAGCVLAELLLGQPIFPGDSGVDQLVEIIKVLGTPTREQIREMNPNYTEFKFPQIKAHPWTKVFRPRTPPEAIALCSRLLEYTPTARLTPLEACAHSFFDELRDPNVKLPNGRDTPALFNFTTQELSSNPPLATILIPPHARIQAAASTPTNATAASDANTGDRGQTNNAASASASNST

K562 = experiment: Growth inhibition of human K562 cells after 48 hrs by coulter counting analysis; assay type: functional; conditions: K562, 48 h; procedure, shortened: as §2
RPMI-8226 = experiment: Growth inhibition of human RPMI8226 cells after 48 hrs by coulter counting analysis; assay type: functional; conditions: RPMI-8226, 48 h; procedure, shortened: as §1
[8] = Growth inhibition of human EKVX cells after 48 hrs by coulter counting analysis; assay type: functional; procedure, shortened: as §2
[9] = Growth inhibition of human HOP92 cells after 48 hrs by coulter counting analysis; assay type: functional; conditions: HOP-92, 48 h; procedure, shortened: as §2
NCI-H226 = experiment: Growth inhibition of human NCI-H226 cells after 48 hrs by coulter counting analysis; assay type: functional; conditions: NCI-H226, 48 h; procedure, shortened: as §1
NCI-H23 = experiment: Growth inhibition of human NCI-H23 cells after 48 hrs by coulter counting analysis; assay type: functional; conditions: NCI-H23, 48 h; procedure, shortened: as §1
NCI-H460 = experiment: Growth inhibition of human NCI-H460 cells after 48 hrs by coulter counting analysis; assay type: functional; conditions: NCI-H460, 48 h; procedure, shortened: as §1
NCI-H522 = experiment: Growth inhibition of human NCI-H522 cells after 48 hrs by coulter counting analysis; assay type: functional; conditions: NCI-H522, 48 h; procedure, shortened: as §1
HCT-116 = experiment: Growth inhibition of human HCT116 cells after 48 hrs by coulter counting analysis; assay type: functional; conditions: HCT-116, 48 h; procedure, shortened: as §2
[10] = Growth inhibition of human HCT15 cells after 48 hrs by coulter counting analysis; assay type: functional; conditions: HCT-15, 48 h; procedure, shortened: as §2
KM12 = experiment: Growth inhibition of human KM12 cells after 48 hrs by coulter counting analysis; assay type: functional; conditions: KM12, 48 h; procedure, shortened: as §2
SW-620 = experiment: Growth inhibition of human SW620 cells after 48 hrs by coulter counting analysis; assay type: functional; conditions: SW-620, 48 h; procedure, shortened: as §1
SNB-19 = experiment: Growth inhibition of human SNB19 cells after 48 hrs by coulter counting analysis; assay type: functional; conditions: SNB-19, 48 h; procedure, shortened: as §1
U-251 = experiment: Growth inhibition of human U251 cells after 48 hrs by coulter counting analysis; assay type: functional; conditions: U-251, 48 h; procedure, shortened: as §3
[11] = Growth inhibition of human LOXIMVI cells after 48 hrs by coulter counting analysis; assay type: functional; conditions: LOX IMVI; procedure, shortened: as §2
M14 = experiment: Growth inhibition of human M14 cells after 48 hrs by coulter counting analysis; assay type: functional; conditions: M14, 48 h; procedure, shortened: as §2
MDA-MB-435 = experiment: Growth inhibition of human MDA-MB-435 cells after 48 hrs by coulter counting analysis; assay type: functional; conditions: MDA-MB-435, 48 h; procedure, shortened: as §2
SK-MEL-2 = experiment: Growth inhibition of human SK-MEL-2 cells after 48 hrs by coulter counting analysis; assay type: functional; conditions: SK-MEL-2, 48 h; procedure, shortened: as §1
SK-MEL-28 = experiment: Growth inhibition of human SK-MEL-28 cells after 48 hrs by coulter counting analysis; assay type: functional; conditions: SK-MEL-28, 48 h; procedure, shortened: as §1
[12] = Growth inhibition of human UACC257 cells after 48 hrs by coulter counting analysis; assay type: functional; conditions: UACC-257, 48 h; procedure, shortened: as §3
IGROV-1 = experiment: Growth inhibition of human IGROV1 cells after 48 hrs by coulter counting analysis; assay type: functional; conditions: IGROV-1, 48 h; procedure, shortened: as §2
[13] = Growth inhibition of human OVCAR3 cells after 48 hrs by coulter counting analysis; assay type: functional; conditions: OVCAR-3, 48 h; procedure, shortened: as §1

Structure (SMILES)	GI50 [1] [µM]	GI50 [2] [µM]	GI50 [3] [µM]	GI50 (SK-OV-3) [µM]	GI50 (A498) [µM]	GI50 (ACHN) [µM]	GI50 (CAKI-1) [µM]	GI50 [4] [µM]	GI50 (SN12C) [µM]	GI50 (TK-10) [µM]	GI50 [5] [µM]	GI50 (DU-145) [µM]	GI50 (MCF7) [µM]	GI50 (MDA-MB-231) [µM]	GI50 (T47D) [µM]	inhibition [6] [%]	inhibition [7] [%]	GI50 (K562) [µM]	GI50 (RPMI-8226) [µM]	GI50 [8] [µM]	also measured
COc1c(C(=O)/C=C/c2ccccc2)c(O)cc2occc12	5.4	5.67	2.42	14.1	7.97	4.51	8.07	3.56	4.48	11.2	3.14	3.81	3.52	4.38	11.1	13	28	4.43	3.15	12.5	GI50 [9]: 1.64 µM; GI50 (NCI-H226): 6.03 µM; GI50 (NCI-H23): 6.12 µM; GI50 (NCI-H460): 3.02 µM; GI50 (NCI-H522): 4.29 µM; GI50 (HCT-116): 3.72 µM; GI50 [10]: 5.25 µM; GI50 (KM12): 3.71 µM; GI50 (SW-620): 3.52 µM; GI50 (SNB-19): 7.33 µM; GI50 (U-251): 4.39 µM; GI50 [11]: 1.69 µM; GI50 (M14): 8.89 µM; GI50 (MDA-MB-435): 3.21 µM; GI50 (SK-MEL-2): 12.4 µM; GI50 (SK-MEL-28): 7.03 µM; GI50 [12]: 7.01 µM; GI50 (IGROV-1): 3.51 µM; GI50 [13]: 3.76 µM
C=CCc1c(O)c(C(=O)/C=C/c2ccccc2)c(OC)c2ccoc12	2.89	3.22	1.88	8.08	1.74	3.79	2.8	1.85	3.79	4.96	2.89	4.92	2.73	3.11	4.11	0	38	2.87	1.88	6.13	GI50 [9]: 1.33 µM; GI50 (NCI-H226): 1.48 µM; GI50 (NCI-H23): 2.52 µM; GI50 (NCI-H460): 2.79 µM; GI50 (NCI-H522): 2.15 µM; GI50 (HCT-116): 3.03 µM; GI50 [10]: 2.91 µM; GI50 (KM12): 4.06 µM; GI50 (SW-620): 3.32 µM; GI50 (SNB-19): 2.85 µM; GI50 (U-251): 2.36 µM; GI50 [11]: 1.56 µM; GI50 (M14): 5.36 µM; GI50 (MDA-MB-435): 2.78 µM; GI50 (SK-MEL-2): 3.04 µM; GI50 (SK-MEL-28): 2.49 µM; GI50 [12]: 2.56 µM; GI50 (IGROV-1): 3.35 µM; GI50 [13]: 2.46 µM
